# Experimental data taken from ChEMBL document CHEMBL4376814, “Novel cyclin-dependent kinase 9 (CDK9) inhibitor with suppression of cancer stemness activity against non-small-cell lung cancer” (Eur J Med Chem, 2019).
# The source made the active and inactive calls. The calls are words filed in the database; no cut-off is given here.
# Columns and labels:
# [1] = target: Cyclin-dependent kinase-like 2 (Homo sapiens) (UniProt Q92772); assay: Inhibition of human CDKL2 at 1 uM at 1 uM by radiometric method relative to control
# How it was run: (§1)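 Percent inhibition of kinase activity at a single compound concentration, measured by the outsourced Eurofins KinaseProfiler panel. Values are the mean of two independent experiments.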
# Homo sapiens = organism: Homo sapiens; assay: Inhibition of recombinant full-length human PI3K p110alpha/p65alpha (1 to 571 residues) at 1 uM using phosphatidylinositol-4, 5-bisphosphate as substrate measured after 40 mins by HTRF assay relative to control
# How it was run: (§2)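 Single-point inhibition at 1 µM was measured in the Eurofins KinaseProfiler panel. Values are the mean of two independent experiments.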
# A549 [2] = assay: Inhibition of tumorsphere formation in human A549 cells assessed as decrease in number of spheres at 0.25 to 1 uM after 2 weeks by microscopic analysis; format: functional, cell-based
# [3] = target: Mitogen-activated protein kinase 14 (Homo sapiens) (UniProt Q16539); assay: Inhibition of recombinant full-length human SAPK2a at 1 uM using myelin basic protein as substrate measured after 40 mins in presence of [gamma33P]ATP by scintillation counting method relative to control
# [4] = target: Hepatocyte growth factor receptor (Homo sapiens) (UniProt P08581); assay: Inhibition of recombinant human MET A1209G/V1290L mutant (974 to end residues) at 1 uM using KKKGQEEEYVFIE as substrate measured after 40 mins in presence of [gamma33P]ATP by scintillation counting method relative to control
# [5] = target: Casein kinase I isoform gamma-1 (Homo sapiens) (UniProt Q9HCP0); assay: Inhibition of recombinant human CK1gamma1 (25 to 355 residues) at 1 uM using KRRRALS(p)VASLPGL as substrate measured after 40 mins in presence of [gamma33P]ATP by scintillation counting method relative to control; how it was run: as §2
# A549 [6] = assay: Induction of apoptosis in human A549 cells assessed as early apoptotic cells at 1 uM after 48 hrs by AnnexinV-FITC/PI staining-based flow cytometric analysis (reference value: 2.91%); format: functional
# A549 [7] = assay: Down regulation of CDK9 expression in human A549 cells at 0.25 to 1 uM after 24 hrs by Western blot analysis; format: functional, cell-based
# How it was run: (§3)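 A549 and H1299 cells treated for 24 h with serial dilutions alongside a DMSO control. Protein extracts resolved and immunoblotted.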
# [8] = target: Insulin receptor (Homo sapiens) (UniProt P06213); assay: Inhibition of recombinant human IR (1005 to 1310 residues) at 1 uM using KKSRGDYMTMQIG as substrate measured after 40 mins in presence of [gamma33P]ATP by scintillation counting method relative to control
# [9] = target: Inhibitor of nuclear factor kappa-B kinase subunit beta (Homo sapiens) (UniProt O14920); assay: Inhibition of recombinant full-length human IKKbeta at 1 uM using peptide substrate measured after 40 mins in presence of [gamma33P]ATP by scintillation counting method relative to control
# [10] = target: Mitogen-activated protein kinase 1 (Homo sapiens) (UniProt P28482); assay: Inhibition of recombinant full-length human MAPK2 at 1 uM using MBP as substrate measured after 40 mins in presence of [gamma33P]ATP by scintillation counting method relative to control
# NCI-H1299 [11] = assay: Down regulation CDK9 expression in human H1299 cells at 0.25 to 1 uM after 24 hrs by Western blot analysis; format: functional, cell-based; how it was run: as §3
# NCI-H1299 [12] = assay: Induction of apoptosis in human H1299 cells assessed as activation of caspase 3 at 0.25 to 1 uM after 24 hrs by Western blot analysis; format: functional, cell-based
# How it was run: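 A549 or H1299 cells exposed to the indicated concentrations for 24 h. Protein extracts then immunoblotted for apoptosis-pathway proteins (Bcl2, Bim, cleaved caspase 3).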
# [13] = target: Cyclin-dependent kinase-like 4 (Homo sapiens) (UniProt Q5MAI5); assay: Inhibition of human CDKL4 at 1 uM at 1 uM by radiometric method relative to control; how it was run: as §1
# [14] = target: cAMP-dependent protein kinase catalytic subunit PRKX (Homo sapiens) (UniProt P51817); assay: Inhibition of recombinant full-length human PrKX at 1 uM using RRRLSFAEPG as substrate measured after 40 mins in presence of [gamma33P]ATP by scintillation counting method relative to control
# Chain of cAMP-dependent protein kinase catalytic subunit PRKX (Homo sapiens) (P51817 whole entry): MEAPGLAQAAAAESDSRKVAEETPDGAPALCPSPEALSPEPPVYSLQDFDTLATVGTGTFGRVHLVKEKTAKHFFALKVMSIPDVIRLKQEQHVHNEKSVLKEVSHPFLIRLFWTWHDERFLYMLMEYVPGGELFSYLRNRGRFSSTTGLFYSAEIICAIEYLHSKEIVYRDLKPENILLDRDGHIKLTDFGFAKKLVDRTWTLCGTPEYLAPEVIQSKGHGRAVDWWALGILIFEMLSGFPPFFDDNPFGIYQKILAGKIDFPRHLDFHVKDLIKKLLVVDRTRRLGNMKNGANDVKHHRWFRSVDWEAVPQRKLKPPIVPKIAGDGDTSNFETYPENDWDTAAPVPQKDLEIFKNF
# Chain of Mitogen-activated protein kinase 1 (Homo sapiens) (P28482 whole entry): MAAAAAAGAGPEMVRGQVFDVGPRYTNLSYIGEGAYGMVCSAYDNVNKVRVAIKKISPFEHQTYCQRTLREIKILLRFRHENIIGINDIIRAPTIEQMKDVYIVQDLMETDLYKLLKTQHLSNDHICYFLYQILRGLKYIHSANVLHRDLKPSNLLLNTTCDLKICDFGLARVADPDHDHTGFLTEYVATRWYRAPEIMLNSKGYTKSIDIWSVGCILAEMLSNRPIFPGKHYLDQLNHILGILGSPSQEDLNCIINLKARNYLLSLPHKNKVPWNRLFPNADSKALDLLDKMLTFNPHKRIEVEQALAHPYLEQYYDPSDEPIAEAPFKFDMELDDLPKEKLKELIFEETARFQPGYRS
# Chain of Casein kinase I isoform gamma-1 (Homo sapiens) (Q9HCP0 whole entry, looked up, the tested form may be a part, canonical isoform): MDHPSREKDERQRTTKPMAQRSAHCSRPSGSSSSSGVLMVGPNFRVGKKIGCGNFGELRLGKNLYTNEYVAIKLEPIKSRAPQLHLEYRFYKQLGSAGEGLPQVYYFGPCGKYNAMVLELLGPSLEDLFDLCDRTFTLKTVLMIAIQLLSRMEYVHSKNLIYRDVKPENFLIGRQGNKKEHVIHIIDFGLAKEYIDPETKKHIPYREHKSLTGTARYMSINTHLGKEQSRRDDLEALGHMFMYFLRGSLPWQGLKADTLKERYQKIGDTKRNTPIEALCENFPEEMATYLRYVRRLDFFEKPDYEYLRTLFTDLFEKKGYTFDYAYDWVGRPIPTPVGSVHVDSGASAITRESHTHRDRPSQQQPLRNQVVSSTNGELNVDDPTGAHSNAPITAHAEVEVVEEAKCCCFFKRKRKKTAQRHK
# Chain of Cyclin-dependent kinase-like 4 (Homo sapiens) (Q5MAI5 whole entry): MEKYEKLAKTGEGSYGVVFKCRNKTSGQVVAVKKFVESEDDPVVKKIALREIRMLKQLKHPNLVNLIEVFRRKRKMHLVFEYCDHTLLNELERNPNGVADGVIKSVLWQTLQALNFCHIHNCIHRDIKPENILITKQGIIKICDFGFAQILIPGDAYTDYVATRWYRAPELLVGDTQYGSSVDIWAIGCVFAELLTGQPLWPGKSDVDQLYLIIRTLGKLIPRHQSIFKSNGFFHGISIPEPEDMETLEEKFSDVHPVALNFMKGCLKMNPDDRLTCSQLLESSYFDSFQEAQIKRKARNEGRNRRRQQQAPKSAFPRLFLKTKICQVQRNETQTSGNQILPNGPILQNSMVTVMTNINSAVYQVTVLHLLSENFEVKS
# Chain of Cyclin-dependent kinase-like 2 (Homo sapiens) (Q92772 whole entry): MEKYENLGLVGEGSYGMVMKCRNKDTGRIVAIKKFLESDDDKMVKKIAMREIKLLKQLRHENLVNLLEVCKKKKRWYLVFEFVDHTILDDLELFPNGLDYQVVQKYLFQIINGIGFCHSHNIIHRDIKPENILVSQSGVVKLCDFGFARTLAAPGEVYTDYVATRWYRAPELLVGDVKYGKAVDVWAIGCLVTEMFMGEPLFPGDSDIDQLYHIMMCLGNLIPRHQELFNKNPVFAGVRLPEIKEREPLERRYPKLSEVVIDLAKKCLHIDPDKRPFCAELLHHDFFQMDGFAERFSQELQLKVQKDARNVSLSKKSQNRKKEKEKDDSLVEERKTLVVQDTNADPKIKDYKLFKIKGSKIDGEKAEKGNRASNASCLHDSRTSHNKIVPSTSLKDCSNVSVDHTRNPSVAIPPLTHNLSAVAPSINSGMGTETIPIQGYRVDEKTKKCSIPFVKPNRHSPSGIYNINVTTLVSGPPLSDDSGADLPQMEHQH
# Chain of Insulin receptor (Homo sapiens) (P06213 28-758 limits assumed): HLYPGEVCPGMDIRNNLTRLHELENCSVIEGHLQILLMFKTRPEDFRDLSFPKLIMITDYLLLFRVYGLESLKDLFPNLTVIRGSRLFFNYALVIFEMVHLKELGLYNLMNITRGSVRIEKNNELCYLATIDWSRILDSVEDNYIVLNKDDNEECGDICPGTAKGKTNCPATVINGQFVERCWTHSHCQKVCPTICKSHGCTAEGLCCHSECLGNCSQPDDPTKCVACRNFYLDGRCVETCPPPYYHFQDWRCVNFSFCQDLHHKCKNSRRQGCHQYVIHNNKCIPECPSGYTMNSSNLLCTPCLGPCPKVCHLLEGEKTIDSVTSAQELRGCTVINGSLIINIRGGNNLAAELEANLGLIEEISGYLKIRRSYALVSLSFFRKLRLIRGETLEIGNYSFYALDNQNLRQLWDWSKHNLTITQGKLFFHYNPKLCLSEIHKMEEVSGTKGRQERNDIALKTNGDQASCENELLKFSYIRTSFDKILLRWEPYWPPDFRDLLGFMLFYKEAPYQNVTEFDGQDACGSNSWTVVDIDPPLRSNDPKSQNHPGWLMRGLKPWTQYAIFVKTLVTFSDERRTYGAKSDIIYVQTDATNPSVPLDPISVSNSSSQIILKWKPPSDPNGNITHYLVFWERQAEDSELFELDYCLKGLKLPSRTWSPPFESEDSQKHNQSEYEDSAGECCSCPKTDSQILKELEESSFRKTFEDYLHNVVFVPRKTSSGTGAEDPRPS
# Chain of Insulin receptor (Homo sapiens) (P06213 763-1382 limits assumed): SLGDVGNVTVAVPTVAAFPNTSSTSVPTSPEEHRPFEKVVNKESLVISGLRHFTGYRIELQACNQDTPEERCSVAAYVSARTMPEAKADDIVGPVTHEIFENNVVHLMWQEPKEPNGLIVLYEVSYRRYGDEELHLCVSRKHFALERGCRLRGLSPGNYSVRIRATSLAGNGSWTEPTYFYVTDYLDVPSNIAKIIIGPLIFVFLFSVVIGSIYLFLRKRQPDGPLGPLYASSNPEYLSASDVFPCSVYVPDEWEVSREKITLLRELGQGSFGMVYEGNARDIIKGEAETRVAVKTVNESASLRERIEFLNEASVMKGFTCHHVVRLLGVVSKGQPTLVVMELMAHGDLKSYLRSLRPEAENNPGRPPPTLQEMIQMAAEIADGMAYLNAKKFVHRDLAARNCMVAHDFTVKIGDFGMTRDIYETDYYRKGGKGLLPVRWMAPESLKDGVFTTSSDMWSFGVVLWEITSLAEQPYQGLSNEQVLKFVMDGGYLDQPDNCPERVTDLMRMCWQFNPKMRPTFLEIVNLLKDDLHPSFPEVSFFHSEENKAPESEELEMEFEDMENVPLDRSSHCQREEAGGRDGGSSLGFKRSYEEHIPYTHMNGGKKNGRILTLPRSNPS
# Chain of Inhibitor of nuclear factor kappa-B kinase subunit beta (Homo sapiens) (O14920 whole entry): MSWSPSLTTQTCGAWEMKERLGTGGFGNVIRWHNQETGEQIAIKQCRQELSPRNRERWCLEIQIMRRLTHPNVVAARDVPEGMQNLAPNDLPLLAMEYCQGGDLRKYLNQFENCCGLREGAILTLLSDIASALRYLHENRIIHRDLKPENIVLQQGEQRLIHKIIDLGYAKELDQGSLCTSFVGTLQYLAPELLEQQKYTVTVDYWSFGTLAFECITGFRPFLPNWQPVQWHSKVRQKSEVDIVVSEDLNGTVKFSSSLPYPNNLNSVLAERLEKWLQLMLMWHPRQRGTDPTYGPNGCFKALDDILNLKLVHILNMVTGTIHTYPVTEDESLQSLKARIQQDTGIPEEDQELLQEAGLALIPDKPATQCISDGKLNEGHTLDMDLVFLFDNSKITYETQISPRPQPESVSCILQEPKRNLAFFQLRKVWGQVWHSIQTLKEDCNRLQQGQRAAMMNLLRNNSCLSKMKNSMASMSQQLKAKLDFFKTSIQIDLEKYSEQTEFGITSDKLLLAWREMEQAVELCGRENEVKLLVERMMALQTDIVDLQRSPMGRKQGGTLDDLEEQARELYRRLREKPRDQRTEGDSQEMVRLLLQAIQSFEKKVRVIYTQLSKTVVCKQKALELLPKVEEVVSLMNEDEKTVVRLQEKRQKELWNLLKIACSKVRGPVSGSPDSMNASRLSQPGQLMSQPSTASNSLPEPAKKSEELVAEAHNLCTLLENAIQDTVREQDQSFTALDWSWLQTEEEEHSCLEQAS
# Chain of Mitogen-activated protein kinase 14 (Homo sapiens) (Q16539 whole entry): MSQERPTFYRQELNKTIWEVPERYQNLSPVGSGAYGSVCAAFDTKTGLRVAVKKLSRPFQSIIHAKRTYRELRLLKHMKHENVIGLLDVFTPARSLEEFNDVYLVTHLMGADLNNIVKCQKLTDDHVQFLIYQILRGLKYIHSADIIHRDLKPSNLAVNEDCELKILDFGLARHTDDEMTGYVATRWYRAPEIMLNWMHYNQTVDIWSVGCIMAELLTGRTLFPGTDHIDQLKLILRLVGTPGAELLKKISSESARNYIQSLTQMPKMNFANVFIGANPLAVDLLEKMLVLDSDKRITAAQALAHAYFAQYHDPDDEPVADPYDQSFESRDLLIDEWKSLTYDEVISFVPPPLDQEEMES
smiles,measurement,setting,value
CN(C)C(=O)c1cc2cnc(Nc3ccc(NC(=O)CCCCCCCN=C=S)cc3)nc2n1C1CCCC1,inhibition,[1],57%
same,inhibition,Homo sapiens,1%
same,Activity,A549 [2],Active
same,inhibition,[3],20%
same,inhibition,[4],84%
same,inhibition,[5],11%
same,Activity,A549 [6],1.06%
same,Activity,A549 [7],inactive
same,inhibition,[8],-6%
same,inhibition,[9],-1%
same,inhibition,[10],7%
same,Activity,NCI-H1299 [11],inactive
same,Activity,NCI-H1299 [12],Active
same,inhibition,[13],25%
same,inhibition,[14],-1%
